High-throughput results: PubChem BioAssay, Sanford-Burnham Center for Chemical Genomics
PMI act hi M6P = increases human PMI activity with near-saturating mannose 6-phosphate; P34949; coupled PMI enzyme assay, resazurin fluorescence, 20 min; stronger effect = higher value; 1 = untreated enzyme, 0 = substrate-free blank; activation factor at 20 µM; 190,000 compounds, 0.34% hits; AID 1216;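 active means activation factor of 2 or more at 20 µM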
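Test system: human phosphomannose isomerase with PGI, G6PDH, diaphorase coupling enzymes; Amount: PMI at 15 ng/mL final; Reagent: Mannose-6-phosphate 1.0 mM (near-saturating) plus 0.22 mM NADP+; Timing: 20 min, room temperature; Technique: resorufin fluorescence at Ex 544/Em 590 nm; Dosing: 20 µM single dose.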
TNAP inh hi DEA = blocks human TNAP under high phosphate acceptor concentration | P05186 | purified TNAP, CDP-star luminescence, 1 M DEA | inhibition, % at 20 µM | 200,000 compounds, 0.03% hits;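 active means over 50% inhibition of tissue-nonspecific alkaline phosphatase at 20 µM in the single-dose screen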;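 further: plate controls were DMSO wells for no effect and EDTA-quenched wells as full inhibition for full effect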
Target sequence (P05186 whole entry, looked up): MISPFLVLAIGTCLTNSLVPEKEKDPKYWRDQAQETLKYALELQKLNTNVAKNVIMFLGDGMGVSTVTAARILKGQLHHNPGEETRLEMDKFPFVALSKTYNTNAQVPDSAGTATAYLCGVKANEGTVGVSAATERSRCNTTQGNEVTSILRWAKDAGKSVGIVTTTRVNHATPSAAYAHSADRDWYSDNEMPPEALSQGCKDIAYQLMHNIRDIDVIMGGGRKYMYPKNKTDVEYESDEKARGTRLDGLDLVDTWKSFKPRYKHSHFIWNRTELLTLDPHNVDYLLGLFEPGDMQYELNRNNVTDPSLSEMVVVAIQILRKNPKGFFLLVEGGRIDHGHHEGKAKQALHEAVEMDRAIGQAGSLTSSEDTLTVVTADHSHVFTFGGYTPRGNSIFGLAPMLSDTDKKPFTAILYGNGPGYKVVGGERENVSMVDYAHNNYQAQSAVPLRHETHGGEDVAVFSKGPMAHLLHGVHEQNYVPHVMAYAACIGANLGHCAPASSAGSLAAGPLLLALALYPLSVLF
TNAP inh no acc = inhibitors of human TNAP without phosphate acceptor | P05186 | purified TNAP, CDP-star luminescence, 30 min | inhibition, % at 20 µM | 200,000 compounds, 0.26% hits | AID 1012;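 active means tissue-nonspecific alkaline phosphatase inhibition above about 50% at 20 µM in the single-dose screen, limit read from the data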;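 further: 0% = DMSO negative control and 100% = EDTA positive control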
PMI activator = activators of human phosphomannose isomerase. activation factor at 20 µM. purified human PMI, coupled resazurin fluorescence, 20 min; stronger effect = higher value; 1 = vehicle control, 0 substrate-free wells. AID 1214. P34949. 190,000 compounds, 0.005% hits;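 active means activation factor of 2 or more at 20 µM, relative to plate controls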
TNAP act hi DEA = increases human TNAP activity under high phosphate acceptor concentration | P05186 | purified TNAP, CDP-star luminescence, 1 M DEA, 30 min; stronger effect = higher value; 0 = EDTA background, 1 = DMSO-only activity | activation factor at 20 µM | 200,000 tested, under 10 active;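 active means activation factor at least 2 at 20 µM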
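Measured by: Luminescent substrate turnover signal | Test system: Human TNAP | Input: TNAP 1/800 final | Dosing: 20 µM single point | Schedule: 30 min, room temperature | Controls: EDTA wells as negative control, DMSO wells as positive control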
* marks the source's active call; other numbers are inactive results; / = no result shown. Rows were chosen to be rich in hits. Some 0.64% of all compounds tested hit in one or more screens of this group.

SMILES | PMI act hi M6P | TNAP inh hi DEA | TNAP inh no acc | PMI activator | TNAP act hi DEA
O=C(CCN1C(=O)S/C(=C/c2ccc(Cl)cc2)C1=O)N1CCOCC1 | 1 | 4.3 | -14.0 | 0.9 | 1
CCCCCCCCCCSc1n[nH]c(NC(C)=O)n1 | 1.1 | 1.5 | -73.8 | 1 | 1
ON1C(c2ccc(Cl)cc2Cl)N(O)[C@H]2CCCC[C@H]21 (stereo partly drawn) | 1.1 | -5.1 | 3.7 | 1.3 | 1.1
CC1N(O)C(c2ccc(Cl)cc2Cl)N(O)C1(C)C (stereo not drawn) | 2* | -2.0 | -1.7 | 1.8 | 1
COc1ccc(OC)c(/C=N/NC(=O)CCc2ccc(O)c(O)c2)c1 | 0.7 | 13.8 | 61.6* | 0.6 | 0.9
Cc1c(C(C)(C)C)c(C=S)n2ccccc12 | 2* | -5.1 | 14.5 | 1.6 | 1.1
COc1ccccc1CNCc1cc(OC)c(OC)c(OC)c1 | 1.1 | 0.6 | -5.4 | 1.1 | 1
COc1ccc(NC(=O)CSc2nnc(Cc3cccn3C)n2-c2ccc(OC)cc2)cc1 | 0.8 | -2.6 | -4.0 | 0.8 | 1
Cc1ccc(S(=O)(=O)N/N=C\c2ccc([N+](=O)[O-])o2)cc1 | 2.1* | -2.3 | 18.9 | 1.5 | 1
CCOc1cc(/C=N/Nc2cccc(C(=O)O)c2)ccc1OC(=O)c1ccccc1 | 2.3* | 1.3 | -3.9 | 1.6 | 1
O=C(CSc1n[nH]c(-c2ccc(Cl)cc2Cl)n1)Nc1ccccn1 | 1 | 7.7 | 93.1* | 1 | 0.9
Cc1nc(N)sc1N=Nc1ccc(F)cc1 | 1.6 | 12.0 | 7.7 | 1.4 | 0.9
COc1ccccc1CNN | 2.2* | 1.1 | -4.7 | 1.6 | 1
O=C(Cc1cccs1)N1CCCC(c2nc3c(nnn3Cc3cccc(Cl)c3)c(=O)[nH]2)C1 (stereo not drawn) | 1 | -4.5 | -9.9 | 1.1 | 1
COc1ccc(C(=O)c2c(C(F)(F)F)oc3c2C(=O)c2ccccc2C3=O)cc1 | 2* | -2.4 | 6.5 | 1.5 | 1
CCOc1cc(/C=N/Nc2ccccc2Cl)ccc1OCC(=O)O | 3.1* | -4.7 | -17.5 | 1.9 | 1
CCOc1cc(/C=N/NC(=O)CNc2cccc(C)c2)ccc1OC(=O)c1ccccc1 | 0.9 | -0.2 | -1.2 | 0.9 | 1
C/C(=N\N=C\c1ccccc1F)c1nnn(-c2nonc2N)c1C | 1 | -1.5 | -7.3 | 1 | 1
CCOc1ccc(-n2cc(-c3ccc(OC)c(OC)c3)[nH]c2=S)cc1 | 1.1 | -0.9 | 61.6* | 1.1 | 1
CCOC(=O)c1c2c3c(c(Cl)ccc3[nH]c1=O)C(=O)c1ccccc1-2 | 2* | 8.3 | -4.1 | 1.6 | 0.9
c1ccc(Cn2nnnc2C(c2ccccc2)N2CCN(c3nc4ccccc4s3)CC2)cc1 (stereo not drawn) | 0.9 | -8.2 | -12.8 | 0.9 | 1.1
O=[N+]([O-])c1cccc(C(=Nc2cccc(Cl)c2)NO)c1 | 0.9 | 0.6 | -3.9 | 0.9 | 1
Cc1ccc(C)c(N2CCN(C(c3ccncc3)c3nnnn3Cc3ccccc3)CC2)c1 (stereo not drawn) | 2.2* | -10.0 | -14.4 | 1 | 1.1
O=C(O)c1cc(Cl)c2c(c1)[C@@H]1C=CC[C@@H]1[C@H](c1ccc(S(=O)(=O)N3CCOCC3)cc1)N2 | 1.7 | -0.6 | -8.6 | 1.4 | 1
CCOc1cc(/C=N/Nc2nc(Nc3ccccc3)nc(N3CCCCC3)n2)ccc1OCC(=O)O | 1.1 | -1.0 | -21.8 | 1.1 | 1
SMILES | PMI act hi M6P | TNAP inh hi DEA | TNAP inh no acc | PMI activator | TNAP act hi DEA
O=C1C2C3c4ccccc4C(c4ccccc43)C2C(=O)N1Cc1cccnc1 (stereo not drawn) | 0.9 | -2.6 | -16.3 | 0.9 | 1
O=C(O)c1ccc(N/N=C/c2ccc(-c3ccccc3)cc2)cc1 | 2.4* | -0.5 | -10.1 | 1.6 | 1
CC(C)=Cc1oc2ccc([N+](=O)[O-])cc2c1N1CCOCC1 | / | 0.5 | -4.0 | / | 1
CSc1ncccc1C(=O)OCc1ccccc1F | 1 | -5.6 | -7.4 | 0.9 | 1.1
Fc1ccc(-c2n[nH]c(=S)c3ccccc23)cc1 | 2.4* | 0.0 | 3.2 | 1.8 | 1
CC(C)(C)c1nc(S(=O)(=O)c2ccc(Cl)cc2)c(N2CCOCC2)o1 | 2.1* | -0.5 | 0.4 | 1.6 | 1
O=C(O)c1cccc(N/N=C/c2ccc(F)c(F)c2)c1 | 2.3* | -2.1 | -5.2 | 1.7 | 1
O=c1[nH]c(-c2ccccc2Cl)nc2c1sc(=S)n2-c1ccccc1 | 1 | -1.4 | -4.0 | 1 | 1
N#Cc1c(-c2ccncc2)c2c([nH]c1=S)CCCC2 | 1.1 | 3.1 | 0.5 | 1.1 | 1
